According to ChEMBL document CHEMBL1641521, “Design, synthesis and antimycobacterial activities of 1-methyl-2-alkenyl-4(1H)-quinolones” (Bioorg Med Chem, 2011):
In brackets after ≈: the same amount, converted by molar mass.

Tests used:
[1] = system: Mycolicibacterium smegmatis; assay: Antimycobacterial activity against Mycobacterium smegmatis ATCC 19420 after 72 hrs by broth microtiter dilution method; type: functional; details: ATCC 19420, 72 h
Method in brief: (§1)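 Twofold serial dilution in cation-adjusted Mueller–Hinton broth, final 128–0.25 mg/L, compounds first dissolved in DMSO. Strains grown on Columbia blood agar with 7% defibrinated horse blood; inoculum 5 x 10^5 cfu/mL from 0.5 McFarland suspension in 0.9% NaCl. Three runs in duplicate.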

[2] = Cytotoxicity against human MRC5 cells assessed as metabolic active cells at 30 uM after 72 hrs by XTT assay relative to control; type: ADME, cell-based; details: read-out: Activity
Method in brief: (§2)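 MRC-5 human diploid embryonic lung cells seeded at 5 × 10^4 cells/well, grown 24 h, then exposed 72 h at 37 °C, 5% CO2 to compound. Ethanol stocks were diluted with buffer or water; 0.1% ethanol served as solvent control. XTT added, 4 h further, absorbance 490 nm minus 655 nm reference. Viability given as % of solvent control; triplicate on two plates, n = 6, mean ± SEM.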

[3] = Cytotoxicity against human MRC5 cells assessed as metabolic active cells at 100 uM after 72 hrs by XTT assay relative to control; type: ADME, cell-based; details: read-out: Activity; method in brief: as §2
[4] = Selectivity index, ratio of IC50 for human MRC5 cells to MIC for Mycobacterium smegmatis ATCC 19420; type: functional
[5] = system: Mycolicibacterium fortuitum; assay: Antimycobacterial activity against Mycobacterium fortuitum ATCC 6841 after 72 hrs by broth microtiter dilution method; type: functional; details: ATCC 6841, 72 h; method in brief: as §1
Mycolicibacterium phlei = assay: Antimycobacterial activity against Mycobacterium phlei ATCC 19249 after 72 hrs by broth microtiter dilution method; type: functional; details: ATCC 19249, 72 h; method in brief: as §1

| MIC [1] [µM] | MIC [5] [µg/mL] | MIC (Mycolicibacterium phlei) [µg/mL] | SMILES | viability at 72 h, 30 µM [2] [%] | viability at 72 h, 100 µM [3] [%] | Selectivity Index [4] |
| --- | --- | --- | --- | --- | --- | --- |
| 293 (≈ 128 µg/mL) |  |  | CCCCCCCCCC/C=C\CCCCCCCCc1cc(=O)c2ccccc2n1C | 98.9 | 91.5 |  |
| 12.9 (≈ 4.02 µg/mL) |  |  | CCCCC/C=C\CCCCc1cc(=O)c2ccccc2n1C | 94.9 | 88.5 |  |
| 5.9 (≈ 2 µg/mL) |  |  | CC/C=C\CCCCCCCCCc1cc(=O)c2ccccc2n1C | 95.3 | 95.4 | > 20 |
| 10.9 (≈ 3.98 µg/mL) | 2 (≈ 5.47 µM) | 4 (≈ 10.9 µM) | CCCCCCCCCCC/C=C/C=C/c1cc(=O)c2ccccc2n1C | 50.7 | 18.5 |  |
| 53.9 (≈ 16 µg/mL) |  |  | CCCCCC/C=C\CCc1cc(=O)c2ccccc2n1C | 73.8 | 47.9 |  |
| 151 (≈ 64.1 µg/mL) |  |  | CCCCCCCCC/C=C\CCCCCCCCc1cc(=O)c2ccccc2n1C | 95.9 | 19.9 |  |
| 6.2 (≈ 2.02 µg/mL) |  |  | CCCCCCCC/C=C\CCc1cc(=O)c2ccccc2n1C | 88.3 | 85.6 | > 20 |
| 2.7 (≈ 0.992 µg/mL) |  |  | CCCCCCCCC/C=C\CCCCc1cc(=O)c2ccccc2n1C | 46.6 | 0.8 |  |
| 62.7 (≈ 16 µg/mL) |  |  | CCCCC/C=C/c1cc(=O)c2ccccc2n1C | 86.2 | 77.2 |  |
| 5.1 (≈ 2.01 µg/mL) | 4 (≈ 10.2 µM) | 8 (≈ 20.3 µM) | CCCCC/C=C\C/C=C\CCCCCCCc1cc(=O)c2ccccc2n1C | 44.2 | 0.4 |  |
| 20.3 (≈ 8.03 µg/mL) |  |  | CCCCCCCC/C=C\CCCCCCCc1cc(=O)c2ccccc2n1C | 53.4 | 0.4 |  |
| 5.9 (≈ 2 µg/mL) | 2 (≈ 5.89 µM) | 2 (≈ 5.89 µM) | CCCCC/C=C\CCCCCCc1cc(=O)c2ccccc2n1C [EVOCARPINE] | 94 | 87.6 |  |
| 14.9 (≈ 4.01 µg/mL) |  |  | CCCCCC/C=C/c1cc(=O)c2ccccc2n1C | 96.8 | 76.5 |  |

Continued, compound first:

| SMILES | MIC [1] [µM] | MIC [5] [µg/mL] | MIC (Mycolicibacterium phlei) [µg/mL] | viability at 72 h, 30 µM [2] [%] | viability at 72 h, 100 µM [3] [%] | Selectivity Index [4] |
| --- | --- | --- | --- | --- | --- | --- |
| CCCCCCCCCCCCCCCc1cc(=O)c2ccccc2n1C | 347 (≈ 128 µg/mL) |  |  | 79.8 | 57.9 |  |
| CCCCCC/C=C\CCCCc1cc(=O)c2ccccc2n1C | 3.1 (≈ 1.01 µg/mL) |  |  | 94.7 | 81.2 | > 20 |
| CCCCCCCC/C=C\CCCCCCCCc1cc(=O)c2ccccc2n1C | 39.1 (≈ 16 µg/mL) |  |  | 84.4 | 25.5 |  |
| CCCC/C=C\CCCCc1cc(=O)c2ccccc2n1C | 26.9 (≈ 8 µg/mL) | 8 (≈ 26.9 µM) | 8 (≈ 26.9 µM) | 96.8 | 83.5 |  |
| CCCCCCCCCCCCCCCCCc1cc(=O)c2ccccc2n1C | > 322 |  |  | 100 | 95.2 |  |
| CCCCCCCCCC/C=C\CCc1cc(=O)c2ccccc2n1C | 2.8 (≈ 0.99 µg/mL) | 1 (≈ 2.83 µM) | 1 (≈ 2.83 µM) | 55.1 | 4.9 |  |
| NNC(=O)c1ccncc1 [ISONIAZID] |  | 1 (≈ 7.29 µM) | 4 (≈ 29.2 µM) |  |  |  |
| CCCCCCCCC/C=C\CCc1cc(=O)c2ccccc2n1C | 5.9 (≈ 2 µg/mL) |  |  | 89.7 | 82.1 | > 20 |
| CCCCCCCCCCCCCc1cc(=O)c2ccccc2n1C | 188 (≈ 64.1 µg/mL) |  |  | 102 | 69.6 |  |
| CCCCCCCC/C=C\CCCc1cc(=O)c2ccccc2n1C | 5.9 (≈ 2 µg/mL) |  |  | 76.3 | 32 |  |
| CC[C@@H](CO)NCCN[C@@H](CC)CO [ETHAMBUTOL] |  | 8 (≈ 39.2 µM) | 4 (≈ 19.6 µM) |  |  |  |
| CCCCCCCCCC/C=C/C=C/c1cc(=O)c2ccccc2n1C | 182 (≈ 64.1 µg/mL) |  |  | 73.8 | 32.5 |  |
